According to ChEMBL document CHEMBL2157970, “New prenylated isoflavonoids as protein tyrosine phosphatase 1B (PTP1B) inhibitors from Erythrina addisoniae” (Bioorg Med Chem, 2012):

Key:
MCF7 = test: Cytotoxicity against human MCF7 cells after 48 hrs by MTT assay; format: functional, cell-based
Method in brief: (§1)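 Cells kept in DMEM with 10% heat-inactivated FBS, 4.5 g/L D-glucose, sodium pyruvate and L-glutamine at 37 °C, 5% CO2. Seeded at 1 × 10^4 cells/well, left to adhere 24 h, then exposed 48 h to a range of concentrations at 0.05% (v/v) DMSO final. MTT added for 4 h, absorbance at 550 nm. Viability taken relative to control wells; IC50 from triplicates, mean ± SD.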

[1] = Cytotoxicity against human MCF7/ADR cells after 48 hrs by MTT assay; format: functional, cell-based, NCI/ADR-RES; method in brief: as §1
[2] = target: T1, Tyrosine-protein phosphatase non-receptor type 1 (Homo sapiens, UniProt P18031); test: Inhibition of human recombinant PTP1B using p-nitrophenyl phosphate as substrate after 30 mins
T1 sequence (P18031 whole entry): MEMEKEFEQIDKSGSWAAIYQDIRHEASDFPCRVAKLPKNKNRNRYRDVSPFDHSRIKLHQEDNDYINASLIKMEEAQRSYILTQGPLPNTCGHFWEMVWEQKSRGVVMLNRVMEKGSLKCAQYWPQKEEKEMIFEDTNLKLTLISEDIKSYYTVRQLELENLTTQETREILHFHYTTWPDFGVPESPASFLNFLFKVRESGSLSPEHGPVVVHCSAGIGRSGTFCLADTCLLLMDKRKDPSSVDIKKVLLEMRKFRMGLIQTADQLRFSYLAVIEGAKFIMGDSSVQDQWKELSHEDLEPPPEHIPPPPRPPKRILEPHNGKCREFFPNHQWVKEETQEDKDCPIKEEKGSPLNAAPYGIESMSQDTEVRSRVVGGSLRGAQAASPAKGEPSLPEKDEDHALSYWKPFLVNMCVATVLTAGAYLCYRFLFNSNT
Method in brief: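 Human recombinant enzyme (0.05–0.1 µg) with 2 mM p-NPP in 50 mM citrate pH 6.0, 0.1 M NaCl, 1 mM EDTA, 1 mM DTT, 37 °C for 30 min. IC50 by regression, mean ± SD of three replicates.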

MDA-MB-231 [3] = test: Cytotoxicity against human MDA-MB-231 cells after 48 hrs by MTT assay; format: functional, cell-based; method in brief: as §1
NCI/ADR-RES = test: Ratio of tamoxifen IC50 to compound IC50 for human MCF7/ADR cells; format: functional
MDA-MB-231 [4] = test: Ratio of tamoxifen IC50 to compound IC50 for human MDA-MB-231 cells; format: functional
[5] = Homo sapiens, MCF7, 48 h, read-out: IC50
[6] = Homo sapiens, NCI/ADR-RES, 48 h, read-out: IC50
[7] = Homo sapiens, MDA-MB-231, 48 h, read-out: IC50

Row | Compound | IC50 [2] [µM] | IC50 (MCF7; [5]) [µM] | IC50 [1, 6] [µM] | IC50 (MDA-MB-231 [3]; [7]) [µM] | Ratio IC50 (NCI/ADR-RES) | Ratio IC50 (MDA-MB-231 [4]) | IC50 (MCF7; mcf7) | IC50 ([1]; nci/adr-res) | IC50 (MDA-MB-231 [3]; mda-mb-231)
1 | CC(C)=CCc1c2c(c(O)c3c(=O)c(-c4ccc(O)cc4)coc13)CC(C(C)(C)O)O2 (centres undefined) [ECHRENONE B10] | 24.2 | 4.32 | 5.76 | 3.97 | 1.93 | >3 |  |  | 
2 | COC(c1c2c(c(O)c3c(=O)c(-c4ccc(O)cc4)coc13)C=CC(C)(C)O2)C(O)C(C)(C)O (centres undefined) [ERYTHRADDISON I] | > 30 |  |  |  |  |  | Not Active | Not Active | Not Active
3 | CC/C(=C(\c1ccccc1)c1ccc(OCCN(C)C)cc1)c1ccccc1 [TAMOXIFEN] |  | 11.4 |  |  |  |  |  |  | 

The next lines start with results.

Row | IC50 [2] [µM] | Compound | IC50 (MCF7; [5]) [µM] | IC50 [1, 6] [µM] | IC50 (MDA-MB-231 [3]; [7]) [µM] | Ratio IC50 (NCI/ADR-RES) | Ratio IC50 (MDA-MB-231 [4]) | IC50 (MCF7; mcf7) | IC50 ([1]; nci/adr-res) | IC50 (MDA-MB-231 [3]; mda-mb-231)
4 | 17.4 | CC(C)=CCc1cc2c(=O)c(-c3ccc(O)cc3O)coc2c(CC=C(C)C)c1O [ERYTHRADDISON II] | 11.4 | 6.75 | 4.57 |  |  |  |  | 
5 | 4.6 | COc1ccc([C@H]2COc3cc(O)cc(O)c3C2=O)cc1CC=C(C)C [ERYTHRADDISON III] | 6.84 | 9.22 | 6.92 |  |  |  |  | 
6 | 13.8 | COc1cc2c(cc1[C@H]1COc3cc(O)cc(O)c3C1=O)C=CC(C)(C)O2 [ERYTHRADDISON IV] | 11 | 6.06 | 6.34 |  |  |  |  | 
7 | 7.8 | CC(C)=CCc1cc(-c2coc3c(CC=C(C)C)c(O)ccc3c2=O)ccc1O [ERYSUBIN F] |  |  |  |  |  |  |  | 
